Measurements taken from PMC3518043 (Biochemistry, 2012).

Tests used:
Type in all cases: binding
[1] = tested on: immobilized histone H3 (1-11); assay: surface plasmon resonance
[2] = tested on: histone H3 tail peptide (1-12); assay: 1H,15N HSQC NMR titration with H3 peptide; conditions: 0.1 mM 15N-labeled PHD1-2; H3 (1-12)
In short: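 15N-labelled CHD5 PHD1-2 expressed in E. coli BL21(DE3) pLysS grown in 15NH4Cl minimal medium and induced with 0.5 mM IPTG. GST fusion purified on glutathione agarose and tag cleaved with PreScission protease. Buffer was 20 mM Tris pH 6.8, 150 mM NaCl, 3 mM DTT. 1H,15N HSQC spectra of 0.1 mM protein recorded at 600 MHz with increasing amounts of H3 (1-12) peptide.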

histone H3 N-terminus = assay: overall signal intensity in histone peptide array / peptide screens; conditions: both peptide screens; at the same molar concentrations
[3] = tested on: histone H3 combinatorial peptide library; assay: on-bead 5,000-member combinatorial histone H3 library screen; conditions: for occurrence of peptides with high methylation at H3K4 (me2/3) / occurrence of peptides with low methylation at H3K4 (K4unmod and K4me): PHD1-2 screen
In short: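 One-bead-one-peptide H3 combinatorial library (5,000 members) incubated sequentially with GST-tagged PHD fingers, GST-specific primary antibody, biotinylated secondary antibody, then streptavidin-alkaline phosphatase for bead detection.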

[4] = tested on: unmodified histone H3 N-terminus (first eleven amino acids); assay: Amplified Luminescent Proximity Homogeneous Assay; conditions: 10 μM protein, only biotin- or only 6×His-peptide
In short: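 Recombinant CHD5 PHD constructs and H3 (1-11) peptides carrying either a 6×His tag or biotin were diluted in StabilCoat buffer to final 10 μM protein and 1 μM peptide. Mixtures shaken 30 min at ambient temperature. Donor and acceptor beads added at 15 μg/mL each (working), then shaken 30 min in the dark. Emission read at 570/100 nm with ALPHA filters.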

[5] = bivalent binding model (bivalent analyte), pH 7.5

- increase in affinity (lower Kd) compared with PHD1 and PHD2 alone ([1]; 1:1 Langmuir model): 4-11 fold
- off-rate kd ([1]; 1:1 Langmuir model, biotinylated H3 (1-11) on SA chip, pH 7.5): 0.00348 ± 5e-05 s⁻¹
- slower last off-rate (kd) compared with individual domains ([1]; last off-rate of PHD1-2 vs kd values of individual domains): 5-6 fold
- binding events in NMR titration [2]: two distinct binding events
B1: PHD1-2: tandem PHD-fingers of CHD5 (338-468), GST fusion in pGEX-KG; tag cleaved for SPR and NMR (protein)
chain: YETDHQDYCEVCQQGGEIILCDTCPRAYHLVCLDPELEKAPEGKWSCPHCEKEGIQWEPKDDDDEEEEGGCEEEEDDHMEFCRVCKDGGELLCCDACPSSYHLHCLNPPLPEIPNGEWLCPRCTCPPLKGK
modifications: left off: GST, end not stated, kept
- ka1 [1, 5]: 324 ± 11 M⁻¹ s⁻¹
- ka2 [1, 5]: 2.9×10^−5 ± 1×10^−6 1/RUs
- kd1 [1, 5]: 0.120 ± 0.005 s⁻¹
- kd2 [1, 5]: 0.00218 ± 3e-05 s⁻¹
- overall signal intensity compared to either domain alone (histone H3 N-terminus): notably higher
- occurrence of unmodified lysine-4 among positive beads ([3]; H3K4unmod, MALDI-TOF identification): 44 out of 90
- occurrence of H3T3 phosphorylation among positive beads ([3]; H3T3ph): 0 out of 90
- occurrence of H3T6 phosphorylation among positive beads ([3]; H3T6ph): 0 out of 90
- occurrence of peptides with high methylation at H3K4 (me2/3) ([3]; all peptides): 13%
- occurrence of peptides with low methylation at H3K4 (K4unmod and K4me) ([3]; all peptides): 74%
- occurrence of peptides with high methylation at H3K4 (me2/3) ([3]; peptides also containing R2me2a or R2me2s): 6%
- occurrence of peptides with low methylation at H3K4 (K4unmod and K4me) ([3]; peptides only containing Rme2a/s at H3R2): 91%
- ALPHA signal with either functionalized peptide alone [4]: no signal above background
